Data from ChEMBL document CHEMBL1154855 (Eur J Med Chem, 2010).
In brackets after ≈: the same amount, converted by molar mass.

Experiments:
Proteus mirabilis = test: Antibacterial activity against Proteus mirabilis after 24 hrs by broth microdilution method; format: functional; conditions: Proteus mirabilis, 24 h; read-out: MIC
Outline: (§1)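 Clinical isolates. Each dilution received 100 μl of 0.5 McFarland fresh culture. Solvent (DMSO), growth and standard controls were included. Tubes were incubated at 37 °C for 24 h. MIC is the highest dilution showing no turbidity. Tests were run in triplicate, with at least two repetitions.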

Streptococcus viridans = test: Antibacterial activity against Streptococcus viridans after 24 hrs by broth microdilution method; format: functional; conditions: Streptococcus viridans, 24 h; read-out: MIC; outline: as §1
Escherichia coli = test: Antibacterial activity against Escherichia coli after 24 hrs by broth microdilution method; format: functional; conditions: Escherichia coli, 24 h; read-out: MIC; outline: as §1
Klebsiella pneumoniae = test: Antibacterial activity against Klebsiella pneumoniae after 24 hrs by broth microdilution method; format: functional; conditions: Klebsiella pneumoniae, 24 h; read-out: MIC; outline: as §1
Influenza A virus [1] = test: Antiviral activity against Influenza A virus H1N1 infected in MDCK cells assessed as protection from virus-induced cytopathogenicity after 6 to 7 days by MTT assay; format: functional, organism-based
[2] = test system: Vesicular stomatitis virus; test: Antiviral activity against VSV infected in human HeLa cells assessed as protection from virus-induced cytopathogenicity after 1 to 2 days by MTT assay; format: functional, organism-based
Human alphaherpesvirus 2 = test: Antiviral activity against Herpes simplex virus 2 G infected in HEL cells assessed as protection from virus-induced cytopathogenicity after 2 to 3 days by MTT assay; format: functional, organism-based; conditions: Human alphaherpesvirus 2, strain G
[3] = test system: Mammalian orthoreovirus 1; test: Antiviral activity against Reovirus 1 infected in african green monkey Vero cells assessed as protection from virus-induced cytopathogenicity after 6 to 7 days by MTT assay; format: functional, organism-based; conditions: Mammalian orthoreovirus 1, Vero
[4] = Cytotoxicity against HIV1 3B-infected human MT4 cells by MTT assay; format: cell-based; conditions: MT4 cells infected with HIV-1 3B
Outline: (§2)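 MT-4 cells (3 × 10^4 per well) were cultured in microdilution trays with various concentrations of compound, then incubated 5 days at 37 °C, and viable cell number was read by MTT.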

[5] = test system: Vesicular stomatitis virus; test: Antiviral activity against VSV infected in HEL cells assessed as protection from virus-induced cytopathogenicity after 1 to 2 days by MTT assay; format: functional, organism-based
Feline coronavirus = test: Antiviral activity against Feline coronavirus infected in cat CRFK cells assessed as protection from virus-induced cytopathogenicity by MTT assay; format: functional, organism-based; conditions: Alphacoronavirus 1, CRFK
Punta Toro virus = test: Antiviral activity against Punta Toro virus infected in african green monkey Vero cells assessed as protection from virus-induced cytopathogenicity by MTT assay; format: functional, organism-based
[6] = test system: Human immunodeficiency virus 1; test: Antiviral activity against HIV1 3B-infected in human MT4 cells assessed as protection from virus-induced cytopathogenicity after 5 days by MTT assay; format: functional, organism-based; conditions: Human immunodeficiency virus 1, 3B, MT4, 120 h
Outline: (§3)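 MT-4 cells at 3 × 10^4 per well were infected with HIV (IIIB or ROD) at 50% cell culture infective doses. Graded compound concentrations were added immediately after infection. Plates were incubated for 5 days at 37 °C and viable cells were counted by MTT.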

Human respirovirus 3 = test: Antiviral activity against PIV 3 infected in african green monkey Vero cells assessed as protection from virus-induced cytopathogenicity after 6 to 7 days by MTT assay; format: functional, organism-based; conditions: Human respirovirus 3, Vero
[7] = Cytotoxicity against HIV2 ROD infected human MT4 cells by MTT assay; format: cell-based; conditions: MT4 cells infected with HIV-2 ROD; outline: as §2
Sindbis virus = test: Antiviral activity against Sindbis virus infected in african green monkey Vero cells assessed as protection from virus-induced cytopathogenicity after 2 to 3 days by MTT assay; format: functional, organism-based
Influenza A virus [8] = test: Antiviral activity against Influenza A virus H3N2 infected in MDCK cells assessed as protection from virus-induced cytopathogenicity after 6 to 7 days by MTT assay; format: functional, organism-based
[9] = test system: Human immunodeficiency virus 2; test: Antiviral activity against HIV2 ROD infected in human MT4 cells assessed as protection from virus-induced cytopathogenicity after 5 days by MTT assay; format: functional, organism-based; conditions: Human immunodeficiency virus 2, ISOLATE ROD, MT4, 120 h; outline: as §3
[10] = test system: Respiratory syncytial virus; test: Antiviral activity against Respiratory syncytial virus infected in human HeLa cells assessed as protection from virus-induced cytopathogenicity after 4 days by MTT assay; format: functional, organism-based; conditions: 96 h
Influenza B virus = test: Antiviral activity against Influenza B virus infected in MDCK cells assessed as protection from virus-induced cytopathogenicity after 6 to 7 days by MTT assay; format: functional, organism-based
HEL [11] = test: Cytotoxicity against Herpes simplex virus 2 G infected HEL cells by trypan blue exclusion method; format: cell-based; conditions: human, hel
Outline: (§4)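 Uninfected confluent cultures were run in parallel with the infected cultures. Medium was replaced by 1 ml maintenance medium with serial compound concentrations; cell controls received no compound. Cultures were incubated at 37 °C. After 2 and 7 days, compound was withdrawn and viability was determined by trypan blue exclusion.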

HEL [12] = test: Cytotoxicity against Vaccinia virus infected HEL cells by trypan blue exclusion method; format: cell-based; conditions: human, hel; outline: as §4
HEL [13] = test: Cytotoxicity against Herpes simplex virus 1 KOS infected HEL cells by trypan blue exclusion method; format: cell-based; conditions: human, hel; outline: as §4
HEL [14] = test: Cytotoxicity against acyclovir-sensitive Herpes simplex virus 1 KOS infected HEL cells by trypan blue exclusion method; format: cell-based; conditions: human; outline: as §4
HEL [15] = test: Cytotoxicity against VSV infected HEL cells by trypan blue exclusion method; format: cell-based; conditions: human, hel; outline: as §4
HeLa [16] = test: Cytotoxicity against VSV infected human HeLa cells by trypan blue exclusion method; format: cell-based; conditions: hela; outline: as §4
Coxsackievirus B4 = test: Antiviral activity against Human coxsackievirus B4 infected in african green monkey Vero cells assessed as protection from virus-induced cytopathogenicity after 2 days by MTT assay; format: functional, organism-based; conditions: Enterovirus B, 48 h
HeLa [17] = test: Cytotoxicity against Human coxsackievirus B4 infected human HeLa cells by trypan blue exclusion method; format: cell-based; conditions: hela; outline: as §4
Vero [18] = test: Cytotoxicity against PIV 3 infected african green monkey Vero cells by trypan blue exclusion method; format: cell-based; conditions: chlorocebus sabaeus, vero; outline: as §4
Vero [19] = test: Cytotoxicity against Human coxsackievirus B4 infected african green monkey Vero cells by trypan blue exclusion method; format: cell-based; conditions: chlorocebus sabaeus, vero; outline: as §4
Vero [20] = test: Cytotoxicity against Punta Toro virus infected african green monkey Vero cells by trypan blue exclusion method; format: cell-based; conditions: chlorocebus sabaeus, vero; outline: as §4
Vero [21] = test: Cytotoxicity against Reovirus 1 infected african green monkey Vero cells by trypan blue exclusion method; format: cell-based; conditions: chlorocebus sabaeus, vero; outline: as §4
HeLa [22] = test: Cytotoxicity against Respiratory syncytial virus infected human HeLa cells by trypan blue exclusion method; format: cell-based; conditions: hela; outline: as §4
Vero [23] = test: Cytotoxicity against Sindbis virus infected african green monkey Vero cells by trypan blue exclusion method; format: cell-based; conditions: chlorocebus sabaeus, vero; outline: as §4

CC1(C)S[C@@H]2[C@H](NC(=O)[C@H](N)c3ccccc3)C(=O)N2[C@H]1C(=O)O [AMPICILLIN TRIHYDRATE]
MIC (Proteus mirabilis): 1.23 µM | MIC (Streptococcus viridans): > 2.47 µM | MIC (Escherichia coli): 1.23 µM | MIC (Klebsiella pneumoniae): 0.6 µM

CCCCCCCCCC(=O)Oc1ccc(/C=C/C(=O)CC(=O)/C=C/c2ccc(OC(=O)CCCCCCCCC)c(OC)c2)cc1OC
EC50 (Influenza A virus [1]): > 0.147 µM | EC50 [2]: 0.147 µM | EC50 (Human alphaherpesvirus 2): > 0.147 µM | EC50 [3]: > 0.147 µM | CC50 [4]: > 0.081 µM | EC50 [5]: > 0.147 µM | EC50 (Feline coronavirus): > 0.029 µM | EC50 (Punta Toro virus): > 0.147 µM | IC50 [6]: 0.081 µM | EC50 (Human respirovirus 3): > 0.147 µM | CC50 [7]: > 0.079 µM | EC50 (Sindbis virus): > 0.147 µM | EC50 (Influenza A virus [8]): > 0.147 µM | IC50 [9]: 0.079 µM | EC50 [10]: > 0.147 µM | EC50 (Influenza B virus): > 0.147 µM

CCCCCCCCCCCCCCCC(=O)Oc1ccc(/C=C/C(=O)CC(=O)/C=C/c2ccc(OC(=O)CCCCCCCCCCCCCCC)c(OC)c2)cc1OC
MIC (Proteus mirabilis): 0.53 µM (≈ 0.448 µg/mL) | MIC (Escherichia coli): 0.53 µM (≈ 0.448 µg/mL) | MIC (Klebsiella pneumoniae): 0.53 µM (≈ 0.448 µg/mL)

O=c1[nH]c(=O)n([C@H]2C[C@H](O)[C@@H](CO)O2)cc1/C=C/Br [BRIVUDINE]
CC50 (HEL [11]): > 250 µM | CC50 (HEL [12]): > 250 µM | EC50 [5]: > 250 µM | CC50 (HEL [13]): > 250 µM | CC50 (HEL [14]): > 250 µM | CC50 (HEL [15]): > 250 µM

Nc1ncnc2c1ncn2C[C@H](O)CO [(S)-DHPA]
EC50 [2]: 146 µM | CC50 (HeLa [16]): > 250 µM | EC50 (Coxsackievirus B4): > 250 µM | CC50 (HeLa [17]): > 250 µM | CC50 (Vero [18]): > 250 µM | CC50 (Vero [19]): > 250 µM | EC50 [3]: > 250 µM | CC50 (Vero [20]): > 250 µM | EC50 (Punta Toro virus): > 250 µM | CC50 (Vero [21]): > 250 µM | EC50 (Human respirovirus 3): > 250 µM | CC50 (HeLa [22]): > 250 µM | EC50 (Sindbis virus): > 250 µM | CC50 (Vero [23]): > 250 µM | EC50 [10]: 146 µM
